For 30 molecules, ID50, Ki and APTT results are on record in ChEMBL document CHEMBL1134648 (J Med Chem, 2001).

For experiment [1], the species on record is Oryctolagus cuniculus. Nature of the experiment: (§1) Antithrombotic efficacy in a rabbit arteriovenous shunt thrombosis model. Type of experiment: functional. Put shortly:
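Test agents were given to rabbits by intravenous continuous infusion in an arterio-venous shunt thrombosis model.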

Experiment [2] deals with Coagulation factor X (Homo sapiens, UniProt P00742). The experiment in a line: Binding affinity against human coagulation factor X.
Experiment [3] has as its target T1, Coagulation factor X (Oryctolagus cuniculus, UniProt O19045).
T1 sequence (O19045 whole entry): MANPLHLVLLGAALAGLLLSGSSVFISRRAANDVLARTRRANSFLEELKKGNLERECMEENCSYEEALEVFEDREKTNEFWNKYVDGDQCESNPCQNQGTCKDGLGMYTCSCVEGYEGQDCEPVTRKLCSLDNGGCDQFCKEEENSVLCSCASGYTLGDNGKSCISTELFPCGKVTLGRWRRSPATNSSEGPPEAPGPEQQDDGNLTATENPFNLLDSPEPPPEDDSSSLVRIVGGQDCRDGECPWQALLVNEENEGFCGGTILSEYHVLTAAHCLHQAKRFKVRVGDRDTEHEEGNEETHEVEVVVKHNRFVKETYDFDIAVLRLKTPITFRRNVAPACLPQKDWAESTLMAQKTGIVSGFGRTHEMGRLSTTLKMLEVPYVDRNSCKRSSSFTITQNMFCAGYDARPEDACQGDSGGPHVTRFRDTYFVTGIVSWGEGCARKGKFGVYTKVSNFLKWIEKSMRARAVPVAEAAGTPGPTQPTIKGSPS
The experiment in a line: In vitro activity against rabbit FXa.

The species named for experiment [4] is Homo sapiens. The experiment in a line: In vitro human activated partial thromboplastin time of the compound. Type of experiment: functional.
In experiment [5] the target is Trypsin (Homo sapiens, UniProt P07477+P07478+P35030). Nature of the experiment: In vitro activity against human trypsin. In kind it is protein assay.
Experiment [6] concerns the target Prothrombin (Homo sapiens, UniProt P00734). Nature of the experiment: In vitro activity against human thrombin.
Experiment [7] has as its target Vitamin K-dependent protein C (Homo sapiens, UniProt P04070). Nature of the experiment: In vitro activity against human Activated protein C.
Experiment [8] deals with Urokinase-type plasminogen activator (Homo sapiens, UniProt P00749). Nature of the experiment: In vitro activity against human urokinase.
The target in experiment [9] is Tissue-type plasminogen activator (Homo sapiens, UniProt P00750). Nature of the experiment: In vitro activity against human tissue plasminogen activator.
Experiment [10] concerns the target T1, Coagulation factor X. Nature of the experiment: In vitro activity against rabbit factor Xa.
The target of experiment [11] is Plasma kallikrein (Homo sapiens, UniProt P03952). The experiment in a line: In vitro activity against human Plasma kallikrein. Type of experiment: cell-free.
Experiment [12] has as its target Coagulation factor IX (Homo sapiens, UniProt P00740). The experiment in a line: In vitro activity against human factor IXa.
For experiment [13], the target named is Plasminogen (Homo sapiens, UniProt P00747). The experiment in a line: In vitro activity against human plasmin.
Experiment [14] is filed under the species Homo sapiens. Nature of the experiment: In vitro Activated partial thromboplastin time of the compound. Type of experiment: functional.
The species entered for experiment [15] is Oryctolagus cuniculus. The description is as §1. Type of experiment: functional. This is another data set of the same source.

Molecules are shown by their SMILES.

Sequence of Coagulation factor X (Homo sapiens, UniProt P00742) (P00742 41-179 limits assumed): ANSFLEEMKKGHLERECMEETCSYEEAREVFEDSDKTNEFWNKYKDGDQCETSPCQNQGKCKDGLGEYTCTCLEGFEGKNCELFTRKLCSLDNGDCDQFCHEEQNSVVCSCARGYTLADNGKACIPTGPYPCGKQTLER
Sequence of Coagulation factor X (Homo sapiens, UniProt P00742) (P00742 235-488 limits assumed): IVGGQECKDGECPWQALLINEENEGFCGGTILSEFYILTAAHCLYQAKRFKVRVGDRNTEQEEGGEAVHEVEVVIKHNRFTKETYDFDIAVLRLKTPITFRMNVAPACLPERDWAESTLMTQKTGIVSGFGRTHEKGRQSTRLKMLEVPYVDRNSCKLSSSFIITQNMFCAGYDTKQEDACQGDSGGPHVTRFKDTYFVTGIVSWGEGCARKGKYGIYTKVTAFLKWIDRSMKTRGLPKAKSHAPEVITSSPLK
Sequence of Plasminogen (P00747 97-580 limits assumed): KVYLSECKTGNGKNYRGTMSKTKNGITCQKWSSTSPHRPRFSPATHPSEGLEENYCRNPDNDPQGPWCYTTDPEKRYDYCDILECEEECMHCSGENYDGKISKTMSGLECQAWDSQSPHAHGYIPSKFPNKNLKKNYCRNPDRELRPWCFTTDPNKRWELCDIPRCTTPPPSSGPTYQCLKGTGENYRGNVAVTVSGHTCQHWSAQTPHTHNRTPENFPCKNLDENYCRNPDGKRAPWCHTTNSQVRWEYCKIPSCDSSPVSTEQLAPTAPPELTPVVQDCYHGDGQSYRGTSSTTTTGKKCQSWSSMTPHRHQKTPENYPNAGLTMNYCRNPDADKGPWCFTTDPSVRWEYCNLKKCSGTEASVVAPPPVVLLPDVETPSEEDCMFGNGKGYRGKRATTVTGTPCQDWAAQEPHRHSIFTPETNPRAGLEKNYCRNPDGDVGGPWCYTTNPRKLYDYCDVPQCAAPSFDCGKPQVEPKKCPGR
Sequence of Plasminogen (P00747 581-810 limits assumed): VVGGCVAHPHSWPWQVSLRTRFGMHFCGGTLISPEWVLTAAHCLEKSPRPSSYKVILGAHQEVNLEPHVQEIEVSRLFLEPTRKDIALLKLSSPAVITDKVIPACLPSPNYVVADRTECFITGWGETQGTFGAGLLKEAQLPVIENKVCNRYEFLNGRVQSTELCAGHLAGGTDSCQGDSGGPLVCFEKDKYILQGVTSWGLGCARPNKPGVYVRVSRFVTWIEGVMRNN
Sequence of Coagulation factor IX (P00740 47-191 limits assumed): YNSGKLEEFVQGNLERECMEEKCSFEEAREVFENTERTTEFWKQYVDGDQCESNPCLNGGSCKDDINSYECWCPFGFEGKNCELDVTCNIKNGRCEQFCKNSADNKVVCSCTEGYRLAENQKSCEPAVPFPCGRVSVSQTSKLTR
Sequence of Coagulation factor IX (P00740 227-461 limits assumed): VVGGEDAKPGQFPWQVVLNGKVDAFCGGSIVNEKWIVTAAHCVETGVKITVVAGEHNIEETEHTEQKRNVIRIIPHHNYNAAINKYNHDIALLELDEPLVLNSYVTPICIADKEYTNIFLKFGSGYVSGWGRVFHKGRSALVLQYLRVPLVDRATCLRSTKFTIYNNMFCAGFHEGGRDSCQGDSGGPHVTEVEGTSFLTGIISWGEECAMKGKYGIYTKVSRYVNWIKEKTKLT
Sequence of Tissue-type plasminogen activator (P00750 whole entry): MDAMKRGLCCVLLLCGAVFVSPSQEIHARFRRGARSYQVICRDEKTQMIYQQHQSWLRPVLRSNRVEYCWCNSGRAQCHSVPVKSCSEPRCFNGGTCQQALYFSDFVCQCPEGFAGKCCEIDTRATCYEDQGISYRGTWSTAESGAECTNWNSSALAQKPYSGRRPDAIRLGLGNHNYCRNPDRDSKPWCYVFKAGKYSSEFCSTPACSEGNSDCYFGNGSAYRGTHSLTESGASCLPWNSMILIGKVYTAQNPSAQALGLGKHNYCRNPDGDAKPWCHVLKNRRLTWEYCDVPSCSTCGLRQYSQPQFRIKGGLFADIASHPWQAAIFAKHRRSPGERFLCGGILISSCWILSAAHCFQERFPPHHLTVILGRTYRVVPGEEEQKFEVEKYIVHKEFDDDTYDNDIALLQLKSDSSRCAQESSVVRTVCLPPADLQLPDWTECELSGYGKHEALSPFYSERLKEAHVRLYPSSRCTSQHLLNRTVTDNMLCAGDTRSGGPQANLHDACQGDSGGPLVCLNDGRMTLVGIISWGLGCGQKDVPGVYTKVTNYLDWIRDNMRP
Sequence of Vitamin K-dependent protein C (P04070 43-197 limits assumed): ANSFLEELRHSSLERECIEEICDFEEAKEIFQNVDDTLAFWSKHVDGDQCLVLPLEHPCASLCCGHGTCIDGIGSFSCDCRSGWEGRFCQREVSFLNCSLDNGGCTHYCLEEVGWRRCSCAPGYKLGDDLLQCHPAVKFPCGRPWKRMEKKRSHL
Sequence of Vitamin K-dependent protein C (P04070 212-461 limits assumed): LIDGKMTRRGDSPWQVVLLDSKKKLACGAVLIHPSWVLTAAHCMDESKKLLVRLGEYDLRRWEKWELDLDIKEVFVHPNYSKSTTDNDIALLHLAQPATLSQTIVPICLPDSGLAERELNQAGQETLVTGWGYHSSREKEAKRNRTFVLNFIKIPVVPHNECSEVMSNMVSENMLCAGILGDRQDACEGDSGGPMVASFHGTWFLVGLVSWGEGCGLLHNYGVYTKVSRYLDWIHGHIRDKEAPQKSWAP
Sequence of Plasma kallikrein (P03952 20-390 limits assumed): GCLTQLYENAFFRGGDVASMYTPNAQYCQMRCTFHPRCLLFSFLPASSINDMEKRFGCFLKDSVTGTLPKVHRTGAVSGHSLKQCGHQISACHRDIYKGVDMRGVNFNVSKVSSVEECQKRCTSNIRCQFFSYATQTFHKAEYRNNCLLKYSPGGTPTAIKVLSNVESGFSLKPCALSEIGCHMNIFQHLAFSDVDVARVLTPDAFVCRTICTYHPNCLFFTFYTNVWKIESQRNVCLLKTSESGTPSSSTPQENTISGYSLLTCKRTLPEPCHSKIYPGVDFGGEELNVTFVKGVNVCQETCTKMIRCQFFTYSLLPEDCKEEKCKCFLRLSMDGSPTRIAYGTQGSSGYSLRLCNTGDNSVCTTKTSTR
Sequence of Plasma kallikrein (P03952 391-638 limits assumed): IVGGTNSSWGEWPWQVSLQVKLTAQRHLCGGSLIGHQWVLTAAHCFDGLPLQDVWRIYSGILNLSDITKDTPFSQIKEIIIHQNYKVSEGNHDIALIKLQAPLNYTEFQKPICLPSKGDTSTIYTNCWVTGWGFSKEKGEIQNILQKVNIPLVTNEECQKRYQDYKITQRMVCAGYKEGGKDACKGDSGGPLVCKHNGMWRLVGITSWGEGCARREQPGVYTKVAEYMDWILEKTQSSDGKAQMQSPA

In the case of `Cc1cc(C(=O)Nc2ccc(-c3ccccc3S(C)(=O)=O)cc2F)n(-c2cccc(CN)c2)n1`, the ID50 in [1] turned out to be 0.9 µM/h/kg. Further, the inhibition constant (Ki) (as a rule, a dissociation constant, usually derived from enzyme kinetics or from competition with a known ligand) in experiment [2] was 480 nM; in experiment [3], 1.2 nM; in [5], 130 nM; in experiment [6], 14000 nM. In experiment [4], this molecule showed an APTT of 1.1 µM.

As to `Cc1cc(C(=O)Nc2ccc(-c3ccccc3S(N)(=O)=O)cc2Br)n(-c2cccc(C(=N)N)c2)n1`, the figures for the Ki in experiment [2], in experiment [5] and in [6] were 0.01 nM, 17 nM and 200 nM, respectively.

For `Cc1cc(C(=O)Nc2ccc(-c3ccccc3)cc2)n(-c2cccc(C(=N)N)c2)n1`, the Ki turned out to be 1.3 nM in experiment [2], 87 nM in experiment [5] and 600 nM in [6].

As for `Cc1cc(C(=O)Nc2ccc(-c3ccccc3S(N)(=O)=O)cc2F)n(-c2cccc(C(=N)N)c2)n1`, the Ki in experiment [2] was determined as 0.005 nM; in experiment [5] it was 4.6 nM; in experiment [6], 210 nM.

As to `Cc1cc(C(=O)Nc2ccc(-c3ccccc3S(N)(=O)=O)cn2)n(-c2cccc(C(=N)N)c2)n1`, the ID50 in experiment [1] was 0.07 µM/h/kg. In addition, the inhibition constant Ki in experiment [2] was 0.007 nM; in experiment [5] it was 59 nM; in [6], 1400 nM.

`Cc1cc(C(=O)Nc2ccc(-c3ccccc3S(N)(=O)=O)cc2Cl)n(-c2cccc(C(=N)N)c2)n1`: the Ki in [2] came out at 0.009 nM; in experiment [5] it was 15 nM; in experiment [6], 300 nM.

In the case of `Cc1cc(C(=O)Nc2ccc(-c3ccccc3S(N)(=O)=O)cc2)n(-c2cccc(CN)c2)n1`, the Ki worked out at 2.7 nM in experiment [2], 4.1 nM in experiment [3] and 21000 nM in [6]. This molecule had an APTT in experiment [4] of 2.3 µM.

Turning to `Cc1cc(C(=O)Nc2ccc(-c3ccccc3S(C)(=O)=O)cc2F)n(-c2cccc(C(=N)N)c2)n1`, the Ki was 0.02 nM in [2] and 230 nM in experiment [6].

Regarding `CCCCc1cc(C(=O)Nc2ccc(-c3ccccc3S(N)(=O)=O)cc2)n(-c2cccc(C(=N)N)c2)n1.O=C(O)C(F)(F)F`, the Ki in experiment [2] came out at 0.06 nM; in experiment [5], 11 nM; in experiment [6], 300 nM.

As to `CS(=O)(=O)c1ccccc1-c1ccc(NC(=O)c2cc(C(F)(F)F)nn2-c2cccc(CN)c2)c(F)c1.Cl`, the ID50 in experiment [1] is 1.1 µM/h/kg. Moreover, the inhibitory constant (Ki) in experiment [7] was 1800 nM; in [8], above 19000 nM; in experiment [9], above 45000 nM; in experiment [10] it was 0.3 nM; in experiment [11], 61 nM; in experiment [12] it was 2200 nM. In [13], the inhibitory constant (Ki) was above 35000 nM.

In [14], `Cc1cc(C(=O)Nc2ccc(-c3ccccc3S(N)(=O)=O)cc2)n(-c2cccc(C(=N)N)c2)n1.O=C(O)C(F)(F)F` displayed an APTT of 0.44 µM. Moreover, the ID50 in experiment [15] was determined as 0.02 µM/h/kg. In addition, the affinity in experiment [3] corresponds to a Ki of 0.03 nM.

For the molecule `N=C(N)c1cccc(-n2nc(C(F)(F)F)cc2C(=O)Nc2ccc(-c3ccccc3S(N)(=O)=O)cc2)c1`, the Ki in experiment [2] came to 0.015 nM; in [5] it was 3.9 nM; in experiment [6], 40 nM.

As for `CS(=O)(=O)c1ccccc1-c1ccc(NC(=O)c2cc(C(F)(F)F)nn2-c2cccc(C(=N)N)c2)cc1`, the Ki in experiment [2] amounted to 0.008 nM; in experiment [5], 4.3 nM; in [6] it was 70 nM.

Turning to `CS(=O)(=O)c1ccccc1-c1ccc(NC(=O)c2cc(C(F)(F)F)nn2-c2cccc(C(=N)N)c2)c(F)c1`, the inhibitory constant (Ki) in experiment [2] is below 0.005 nM; in [5], 3.4 nM; in [6], 50 nM.

Regarding `N=C(N)c1cccc(-n2cccc2C(=O)Nc2ccc(-c3ccccc3S(N)(=O)=O)cc2)c1`, the inhibitory constant (Ki) in [2] turned out to be 0.8 nM; in experiment [6], 900 nM.

As to `Cc1cc(C(=O)Nc2ccc(-c3ccccc3S(N)(=O)=O)cc2F)n(-c2cccc(CN)c2)n1`, the inhibition constant (Ki) in experiment [2] turned out to be 1.6 nM; in [3], 2.2 nM; in experiment [5], 120 nM; in experiment [6] it was 12000 nM. Besides, the APTT in experiment [4] was 0.92 µM.

`N=C(N)c1cccc(-c2nocc2C(=O)Nc2ccc(-c3ccccc3S(N)(=O)=O)cc2)c1` registered an inhibitory constant (Ki) in [6] of 2800 nM.

Take `CS(=O)(=O)c1ccccc1-c1ccc(NC(=O)c2cc(C(F)(F)F)nn2-c2cccc(CN)c2)cc1`: the ID50 in experiment [1] came to 2.2 µM/h/kg. In addition, the Ki in experiment [2] is 0.38 nM; in experiment [5] it was 100 nM; in experiment [6] it was 5800 nM. The molecule also displayed an APTT in experiment [4] of 2.2 µM.

Consider `N=C(N)c1cccc(-n2nc(C(F)(F)F)cc2C(=O)Nc2ccc(-c3ccccc3S(N)(=O)=O)cc2F)c1`, for which the inhibition constant Ki in experiment [2] is below 0.005 nM; in experiment [5] it was 4 nM; in experiment [6] it was 120 nM.

The molecule `NCc1cccc(-n2nc(C(F)(F)F)cc2C(=O)Nc2ccc(-c3ccccc3S(N)(=O)=O)cc2)c1` came in with an ID50 in experiment [1] of 1 µM/h/kg. Also, the inhibition constant (Ki) in [2] turned out to be 0.91 nM; in experiment [3], 2.1 nM; in experiment [5], 120 nM; in experiment [6], 14000 nM. In addition, the APTT in experiment [4] was 6.4 µM.

In the case of `N=C(N)c1cccc(-n2nc(C(F)(F)F)cc2C(=O)Nc2ccc(-c3ccccc3S(N)(=O)=O)cn2)c1`, the inhibitory constant (Ki) in experiment [2] worked out at 0.009 nM; in experiment [5] it was 59 nM; in experiment [6], 400 nM.

Turning to `Cc1cc(C(=O)Nc2ccc(-c3ccccc3S(C)(=O)=O)cc2)n(-c2cccc(C(=N)N)c2)n1`, the Ki in experiment [2] turned out to be 0.008 nM; in [5], 13 nM; in experiment [6] it was 180 nM.

Turning to `Cc1cc(C(=O)Nc2ccc(-c3ccccc3F)cc2)n(-c2cccc(C(=N)N)c2)n1`, the values for the Ki in [2], in experiment [5] and in experiment [6] were 0.46 nM, 100 nM and 450 nM, respectively.

As to `Cc1cc(C(=O)N(C)c2ccc(-c3ccccc3S(N)(=O)=O)cc2)n(-c2cccc(C(=N)N)c2)n1.O=C(O)C(F)(F)F`, the inhibition constant (Ki) was 11 nM in experiment [2], above 1600 nM in experiment [5] and above 2000 nM in experiment [6].

With `Cc1cc(C(=O)Nc2ccc(-c3ccccc3C(F)(F)F)cc2)n(-c2cccc(C(=N)N)c2)n1`, in experiment [1], the ID50 was determined as 0.24 µM/h/kg. Also, the Ki in [2] turned out to be 0.04 nM; in experiment [5], 49 nM; in [6] it was 300 nM.

With `Cc1cc(C(=O)Nc2ncc(-c3ccccc3S(N)(=O)=O)cn2)n(-c2cccc(C(=N)N)c2)n1`, in [1], the ID50 stood at 0.03 µM/h/kg. The inhibition constant Ki stood at 0.041 nM in experiment [2], 150 nM in [5] and 7400 nM in experiment [6].

`N=C(N)c1cccc(-n2nc(C(F)(F)F)cc2C(=O)Nc2ncc(-c3ccccc3S(N)(=O)=O)cn2)c1`: the inhibitory constant (Ki) in experiment [5] is on record as 20 nM.

As for `N=C(N)c1cccc(-n2nccc2C(=O)Nc2ccc(-c3ccccc3S(N)(=O)=O)cc2)c1`, the Ki was found to be 0.16 nM in experiment [2] and 900 nM in [6].

For the molecule `NCc1cccc(-n2nc(C(F)(F)F)cc2C(=O)Nc2ccc(-c3ccccc3S(N)(=O)=O)cc2F)c1`, the ID50 in experiment [1] came to 0.6 µM/h/kg. In addition, the Ki in experiment [2] was found to be 0.36 nM; in [3], 1 nM; in experiment [5], 53 nM; in experiment [6], 2000 nM. In addition, in experiment [4], the APTT is 0.91 µM.

On to `Cc1cc(C(=O)Nc2ccc(-c3ccccc3S(C)(=O)=O)cc2)n(-c2cccc(CN)c2)n1`, for which the Ki in experiment [2] came out at 0.89 nM; in experiment [5], 220 nM; in experiment [6], 21000 nM. For the same molecule, in experiment [4], the APTT came to 1.3 µM.
